In ChEMBL document CHEMBL5696442, “Discovery of type II inhibitors of TGFβ-activated kinase 1 (TAK1) and mitogen-activated protein kinase kinase kinase kinase 2 (MAP4K2)” (J Med Chem, 2015) one finds inhibition and residual activity data, which are given here for three molecules.

Active and inactive are the calls of the source. The calls are words filed in the database; no cut-off is given here.

The term inhibition denotes the drop in the measured response relative to a control, in per cent. The residual activity is what remains of the control signal, in per cent. Low values mean a large loss of activity, high ones a small loss of activity.

Assay [1] concerns the target Serine/threonine-protein kinase WNK3 (Homo sapiens) (UniProt Q9BYP7). Kind of assay: Inhibition of Wnk3 Lys2 labeling site in human Huh-7 cell lysate at 1 uM by KiNativ Profiling analysis relative to control. In kind it is subcellular.
In assay [2] the target is Serine/threonine-protein kinase Nek3 (Homo sapiens) (UniProt P51956). Kind of assay: Inhibition of NEK3 ACT labeling site in human Huh-7 cell lysate at 1 uM by KiNativ Profiling analysis relative to control. The assay is classed as subcellular.
Sequence of Serine/threonine-protein kinase Nek3 (Homo sapiens) (P51956 whole entry): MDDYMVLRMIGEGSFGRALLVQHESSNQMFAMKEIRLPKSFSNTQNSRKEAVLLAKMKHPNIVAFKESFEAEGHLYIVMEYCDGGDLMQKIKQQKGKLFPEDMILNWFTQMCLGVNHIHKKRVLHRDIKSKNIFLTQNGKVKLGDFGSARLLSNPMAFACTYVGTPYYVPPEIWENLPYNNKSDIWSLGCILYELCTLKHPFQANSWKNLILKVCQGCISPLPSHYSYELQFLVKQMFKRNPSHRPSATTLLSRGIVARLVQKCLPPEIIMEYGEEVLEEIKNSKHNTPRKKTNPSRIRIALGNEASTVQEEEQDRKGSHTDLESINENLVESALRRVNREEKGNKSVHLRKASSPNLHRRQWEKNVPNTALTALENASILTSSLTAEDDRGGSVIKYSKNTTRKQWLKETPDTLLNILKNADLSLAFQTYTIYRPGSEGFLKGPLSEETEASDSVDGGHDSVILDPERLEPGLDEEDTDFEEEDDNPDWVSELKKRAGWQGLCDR
Assay [3] addresses Mitogen-activated protein kinase kinase kinase 1 (Homo sapiens) (UniProt Q13233). Kind of assay: Inhibition of MAP3K1 Lys2 labeling site in human Huh-7 cell lysate at 1 uM by KiNativ Profiling analysis relative to control. In kind it is subcellular.
Assay [4] has as its target Serine/threonine-protein kinase ATR (Homo sapiens) (UniProt Q13535). Kind of assay: Inhibition of ATR in human Huh-7 cells at 1 uM by KiNativ Profiling analysis relative to control. In kind it is cell-based.
The target of assay [5] is T1, Mitogen-activated protein kinase kinase kinase 2 (Homo sapiens) (UniProt Q9Y2U5).
T1 sequence (whole entry): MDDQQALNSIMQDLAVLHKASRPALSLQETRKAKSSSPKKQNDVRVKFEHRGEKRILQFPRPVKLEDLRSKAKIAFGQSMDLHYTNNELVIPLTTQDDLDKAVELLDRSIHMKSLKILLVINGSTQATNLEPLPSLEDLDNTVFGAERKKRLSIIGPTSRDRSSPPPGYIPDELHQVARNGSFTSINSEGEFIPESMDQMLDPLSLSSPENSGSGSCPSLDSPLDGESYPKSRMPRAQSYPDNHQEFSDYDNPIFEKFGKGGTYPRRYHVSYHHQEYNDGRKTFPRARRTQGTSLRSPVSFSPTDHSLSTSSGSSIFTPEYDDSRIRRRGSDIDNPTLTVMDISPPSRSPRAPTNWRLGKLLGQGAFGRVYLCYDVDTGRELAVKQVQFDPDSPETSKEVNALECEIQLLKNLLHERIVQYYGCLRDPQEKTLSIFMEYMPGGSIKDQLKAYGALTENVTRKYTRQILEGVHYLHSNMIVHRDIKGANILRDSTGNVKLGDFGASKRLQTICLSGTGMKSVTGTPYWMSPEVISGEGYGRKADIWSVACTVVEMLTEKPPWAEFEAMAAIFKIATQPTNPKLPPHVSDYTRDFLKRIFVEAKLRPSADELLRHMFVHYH
Kind of assay: Inhibition of MAP3K2 Lys2 labeling site in human Huh-7 cell lysate at 1 uM by KiNativ Profiling analysis relative to control. The assay is classed as subcellular.

Assay [6] addresses Phosphatidylinositol 4-kinase alpha (Homo sapiens) (UniProt P42356). Kind of assay: Inhibition of PI4KA ATP labeling site in human Huh-7 cells at 1 uM by KiNativ Profiling analysis relative to control. In kind it is cell-based.
In assay [7] the target is Microtubule-associated serine/threonine-protein kinase 3 (Homo sapiens) (UniProt O60307). Kind of assay: Inhibition of MAST3 Lys2 labeling site in human Huh-7 cell lysate at 1 uM by KiNativ Profiling analysis relative to control. In kind it is subcellular.
The target in assay [8] is Ribosomal protein S6 kinase alpha-3 (Homo sapiens) (UniProt P51812). Kind of assay: Inhibition of RSK2 domain1 ACT labeling site in human A-375 cells at 5 uM by KiNativ Profiling analysis relative to control. The assay is classed as cell-based. Put shortly:
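Live A375 melanoma cells treated with compound at 5 or 0.5 μM, then lysed. Lysate kinases were labeled with a lysine-reactive ATP or ADP-biotin probe. Inhibition was read as protection of labeling sites from the probe.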

Assay [9] deals with Epidermal growth factor receptor (Homo sapiens) (UniProt P00533). Kind of assay: Inhibition of EGFR (unknown origin) at 1 uM by Ambit Kinomescan binding assay relative to control.
For assay [10], the target named is Mast/stem cell growth factor receptor Kit (Homo sapiens) (UniProt P10721). Kind of assay: Inhibition of KIT (unknown origin) at 1 uM by Ambit Kinomescan binding assay relative to control; values are per cent of control.
Assay [11] concerns the target Tyrosine-protein kinase JAK1 (Homo sapiens) (UniProt P23458). Kind of assay: Inhibition of JAK1 domain2 Lys1 labeling site in human A-375 cells at 0.05 uM by KiNativ Profiling analysis relative to control. In kind it is cell-based.
Assay [12] concerns the target Mitogen-activated protein kinase kinase kinase 20 (Homo sapiens, UniProt Q9NYL2). Kind of assay: Inhibition of ZAK Lys1 labeling site in human A-375 cells at 0.5 uM by KiNativ Profiling analysis relative to control. The assay is classed as cell-based.
In assay [13] the target is T2, Acylglycerol kinase, mitochondrial (Homo sapiens) (UniProt Q53H12).
T2 sequence (whole entry): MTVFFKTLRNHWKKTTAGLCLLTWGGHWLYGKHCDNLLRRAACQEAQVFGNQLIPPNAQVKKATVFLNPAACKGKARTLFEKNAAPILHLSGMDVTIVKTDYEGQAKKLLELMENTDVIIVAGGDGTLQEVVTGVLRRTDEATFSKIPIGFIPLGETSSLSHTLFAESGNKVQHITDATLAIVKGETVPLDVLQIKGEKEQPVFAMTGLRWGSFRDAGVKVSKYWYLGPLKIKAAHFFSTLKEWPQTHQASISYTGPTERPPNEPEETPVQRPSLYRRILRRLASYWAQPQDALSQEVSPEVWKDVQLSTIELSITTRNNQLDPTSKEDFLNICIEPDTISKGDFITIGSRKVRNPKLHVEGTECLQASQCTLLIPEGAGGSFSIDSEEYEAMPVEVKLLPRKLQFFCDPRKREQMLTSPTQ
Kind of assay: Inhibition of AGK ATP labeling site in human Huh-7 cells at 10 uM by KiNativ Profiling analysis relative to control. The assay is classed as cell-based.

The target of assay [14] is T3, Myotonin-protein kinase (Homo sapiens) (UniProt Q09013).
T3 sequence (whole entry): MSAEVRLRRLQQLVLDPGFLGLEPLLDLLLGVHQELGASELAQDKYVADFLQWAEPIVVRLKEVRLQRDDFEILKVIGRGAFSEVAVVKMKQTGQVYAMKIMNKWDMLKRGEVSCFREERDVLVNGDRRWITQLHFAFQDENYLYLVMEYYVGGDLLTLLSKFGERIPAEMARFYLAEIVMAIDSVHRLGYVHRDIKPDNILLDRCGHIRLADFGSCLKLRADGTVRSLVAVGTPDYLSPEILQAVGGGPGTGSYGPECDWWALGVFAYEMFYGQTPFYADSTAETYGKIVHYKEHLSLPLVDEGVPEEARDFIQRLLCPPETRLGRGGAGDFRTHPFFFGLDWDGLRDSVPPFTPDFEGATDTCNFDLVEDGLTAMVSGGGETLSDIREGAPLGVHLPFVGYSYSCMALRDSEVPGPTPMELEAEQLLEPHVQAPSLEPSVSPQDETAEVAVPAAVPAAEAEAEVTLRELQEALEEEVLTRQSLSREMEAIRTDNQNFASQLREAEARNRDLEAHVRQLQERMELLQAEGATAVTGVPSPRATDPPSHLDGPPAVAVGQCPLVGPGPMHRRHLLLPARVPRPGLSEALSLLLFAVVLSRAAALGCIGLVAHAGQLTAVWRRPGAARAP
Kind of assay: Inhibition of DMPK1 K2 labeling site in human Huh-7 cells at 1 uM by KiNativ Profiling analysis relative to control. In kind it is cell-based.

Sequence of Mitogen-activated protein kinase kinase kinase 1 (Homo sapiens) (Q13233 whole entry): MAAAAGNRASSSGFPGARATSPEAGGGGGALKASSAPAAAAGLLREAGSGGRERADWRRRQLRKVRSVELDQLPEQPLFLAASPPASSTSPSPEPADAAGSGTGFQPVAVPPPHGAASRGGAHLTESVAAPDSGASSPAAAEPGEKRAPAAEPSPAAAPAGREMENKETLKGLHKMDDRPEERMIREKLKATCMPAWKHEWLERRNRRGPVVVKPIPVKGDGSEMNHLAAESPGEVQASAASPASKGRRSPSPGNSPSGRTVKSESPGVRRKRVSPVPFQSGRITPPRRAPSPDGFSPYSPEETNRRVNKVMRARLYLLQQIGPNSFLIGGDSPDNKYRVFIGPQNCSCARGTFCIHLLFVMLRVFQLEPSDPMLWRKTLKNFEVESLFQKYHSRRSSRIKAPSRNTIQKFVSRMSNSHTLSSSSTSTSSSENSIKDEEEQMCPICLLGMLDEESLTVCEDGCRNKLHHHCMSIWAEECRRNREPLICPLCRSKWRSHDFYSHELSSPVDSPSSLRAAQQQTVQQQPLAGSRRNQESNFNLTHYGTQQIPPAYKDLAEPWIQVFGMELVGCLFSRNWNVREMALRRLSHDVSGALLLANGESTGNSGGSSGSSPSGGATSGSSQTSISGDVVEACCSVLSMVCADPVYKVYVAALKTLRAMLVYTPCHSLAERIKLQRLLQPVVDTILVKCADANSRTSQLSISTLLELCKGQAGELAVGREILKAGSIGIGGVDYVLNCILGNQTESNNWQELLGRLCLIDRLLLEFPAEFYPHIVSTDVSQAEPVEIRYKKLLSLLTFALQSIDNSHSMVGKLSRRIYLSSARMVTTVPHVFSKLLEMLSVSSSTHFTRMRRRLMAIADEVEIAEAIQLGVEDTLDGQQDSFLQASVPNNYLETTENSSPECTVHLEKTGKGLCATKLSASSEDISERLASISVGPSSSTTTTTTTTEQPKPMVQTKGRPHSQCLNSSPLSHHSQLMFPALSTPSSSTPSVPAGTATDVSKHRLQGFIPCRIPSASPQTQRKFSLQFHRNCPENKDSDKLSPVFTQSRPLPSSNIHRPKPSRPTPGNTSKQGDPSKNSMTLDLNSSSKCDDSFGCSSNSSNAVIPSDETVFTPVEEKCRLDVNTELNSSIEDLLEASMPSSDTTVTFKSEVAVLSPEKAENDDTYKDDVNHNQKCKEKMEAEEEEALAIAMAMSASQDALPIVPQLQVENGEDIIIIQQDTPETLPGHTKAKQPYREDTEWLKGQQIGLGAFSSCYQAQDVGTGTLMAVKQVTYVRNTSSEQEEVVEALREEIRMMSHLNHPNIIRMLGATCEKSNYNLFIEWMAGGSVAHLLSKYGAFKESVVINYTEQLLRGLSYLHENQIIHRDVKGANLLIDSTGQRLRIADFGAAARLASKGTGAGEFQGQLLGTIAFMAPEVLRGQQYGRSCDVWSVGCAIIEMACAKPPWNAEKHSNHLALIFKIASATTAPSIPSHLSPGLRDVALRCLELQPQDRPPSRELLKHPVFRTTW
Sequence of Serine/threonine-protein kinase ATR (Homo sapiens) (Q13535 whole entry, looked up): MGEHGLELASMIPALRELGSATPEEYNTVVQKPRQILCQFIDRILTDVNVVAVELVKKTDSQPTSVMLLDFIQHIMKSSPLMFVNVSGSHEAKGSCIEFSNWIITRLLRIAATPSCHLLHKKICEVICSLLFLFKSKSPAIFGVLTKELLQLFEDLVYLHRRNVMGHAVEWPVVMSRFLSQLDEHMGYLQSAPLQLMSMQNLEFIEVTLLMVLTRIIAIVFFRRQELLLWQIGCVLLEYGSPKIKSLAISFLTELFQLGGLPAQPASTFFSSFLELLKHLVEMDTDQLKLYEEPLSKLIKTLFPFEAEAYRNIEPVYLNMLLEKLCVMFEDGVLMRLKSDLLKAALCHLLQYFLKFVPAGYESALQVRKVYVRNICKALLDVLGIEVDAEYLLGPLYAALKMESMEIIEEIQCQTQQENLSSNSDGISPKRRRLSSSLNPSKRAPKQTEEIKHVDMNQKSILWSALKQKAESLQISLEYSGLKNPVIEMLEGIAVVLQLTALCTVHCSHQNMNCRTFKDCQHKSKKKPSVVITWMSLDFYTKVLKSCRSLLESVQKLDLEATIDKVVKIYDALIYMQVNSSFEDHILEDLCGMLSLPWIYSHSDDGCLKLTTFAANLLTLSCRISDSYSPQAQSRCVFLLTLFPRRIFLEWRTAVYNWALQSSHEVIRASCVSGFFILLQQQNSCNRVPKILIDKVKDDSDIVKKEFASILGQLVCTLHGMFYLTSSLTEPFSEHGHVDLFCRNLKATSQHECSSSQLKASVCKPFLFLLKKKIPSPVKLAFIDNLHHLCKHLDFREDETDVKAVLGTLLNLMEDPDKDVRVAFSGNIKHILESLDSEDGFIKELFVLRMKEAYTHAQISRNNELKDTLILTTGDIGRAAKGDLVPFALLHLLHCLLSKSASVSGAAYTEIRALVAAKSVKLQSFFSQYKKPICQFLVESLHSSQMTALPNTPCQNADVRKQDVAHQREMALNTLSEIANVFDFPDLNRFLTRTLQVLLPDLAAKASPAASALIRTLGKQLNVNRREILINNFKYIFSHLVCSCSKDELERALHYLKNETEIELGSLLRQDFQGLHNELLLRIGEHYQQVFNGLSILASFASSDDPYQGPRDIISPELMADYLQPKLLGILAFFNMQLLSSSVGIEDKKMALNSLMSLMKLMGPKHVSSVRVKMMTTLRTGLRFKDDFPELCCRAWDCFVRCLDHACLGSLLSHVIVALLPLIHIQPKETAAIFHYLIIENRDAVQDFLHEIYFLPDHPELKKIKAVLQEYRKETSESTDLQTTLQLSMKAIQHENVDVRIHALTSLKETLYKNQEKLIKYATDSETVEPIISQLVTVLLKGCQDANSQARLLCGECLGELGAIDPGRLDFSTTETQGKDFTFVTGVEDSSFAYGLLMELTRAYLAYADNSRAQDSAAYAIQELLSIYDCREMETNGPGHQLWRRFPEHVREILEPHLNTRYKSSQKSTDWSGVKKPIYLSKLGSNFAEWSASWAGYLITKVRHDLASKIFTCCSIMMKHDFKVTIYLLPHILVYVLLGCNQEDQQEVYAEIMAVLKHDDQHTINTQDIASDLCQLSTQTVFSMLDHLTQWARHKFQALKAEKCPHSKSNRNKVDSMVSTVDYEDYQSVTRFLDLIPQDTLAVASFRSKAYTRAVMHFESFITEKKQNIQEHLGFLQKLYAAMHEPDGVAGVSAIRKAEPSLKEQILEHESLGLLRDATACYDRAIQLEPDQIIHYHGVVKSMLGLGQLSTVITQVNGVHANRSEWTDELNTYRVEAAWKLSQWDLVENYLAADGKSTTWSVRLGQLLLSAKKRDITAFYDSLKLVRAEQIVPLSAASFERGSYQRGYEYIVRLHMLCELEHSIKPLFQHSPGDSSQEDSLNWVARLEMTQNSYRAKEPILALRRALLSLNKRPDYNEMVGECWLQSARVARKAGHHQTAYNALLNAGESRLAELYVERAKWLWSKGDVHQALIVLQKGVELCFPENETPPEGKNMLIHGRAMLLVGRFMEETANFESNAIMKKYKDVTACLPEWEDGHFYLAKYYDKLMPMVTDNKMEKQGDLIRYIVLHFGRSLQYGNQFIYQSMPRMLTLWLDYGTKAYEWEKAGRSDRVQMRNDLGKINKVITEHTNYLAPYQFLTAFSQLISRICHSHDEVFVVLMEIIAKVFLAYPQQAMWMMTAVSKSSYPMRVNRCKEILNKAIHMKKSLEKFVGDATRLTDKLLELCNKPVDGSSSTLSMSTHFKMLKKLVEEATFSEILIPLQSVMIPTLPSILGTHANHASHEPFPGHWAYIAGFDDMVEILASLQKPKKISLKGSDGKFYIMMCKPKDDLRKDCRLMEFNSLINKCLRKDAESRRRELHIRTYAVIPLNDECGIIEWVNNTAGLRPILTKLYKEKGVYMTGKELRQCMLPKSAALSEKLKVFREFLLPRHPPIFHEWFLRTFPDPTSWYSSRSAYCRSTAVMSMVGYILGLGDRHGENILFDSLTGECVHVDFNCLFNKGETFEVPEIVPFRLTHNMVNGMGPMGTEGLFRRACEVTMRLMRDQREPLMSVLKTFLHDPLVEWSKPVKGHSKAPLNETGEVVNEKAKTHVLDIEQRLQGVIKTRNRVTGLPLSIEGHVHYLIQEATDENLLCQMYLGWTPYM

Turning to `CNc1cc(Oc2cc(C(=O)Nc3cc(N4CCN(C)CC4)cc(C(F)(F)F)c3)ccc2C)ncn1`, the inhibition was 2.7% in assay [1]; 9.3% in [2]; -2.3% in assay [3]; 29.3% in assay [4]; 1.9% in [5]; 29.8% in [6]. Further, the inhibition in [7] was -0.3%.
As for `CCN1CCN(Cc2ccc(NC(=O)c3ccc(C)c(/C=C/c4cnc5[nH]ccc5c4OC)c3)cc2C(F)(F)F)CC1`, the inhibition in assay [8] is 17.8%; in assay [9], 7.6%. Besides, the residual activity in assay [10] came out at 0.3%.
`CCN1CCN(Cc2ccc(NC(=O)c3ccc(C)c(Oc4ccnc5[nH]ccc45)c3)cc2C(F)(F)F)CC1`: the inhibition is 17.4% in assay [11], 93% in assay [12] and -7.6% in assay [14]. The inhibition result in [13] is “inactive”.
